Screening results: PubChem BioAssay, several laboratories
HePTP inh: inhibitors of human HePTP phosphatase, primary screen, biochemical, absorbance, leukemia target. recombinant HePTP phosphatase activity, OD absorbance. hit rate 0.64% among 110,000. inhibition, % at 20 µM; in the data active = inhibition above about 50%;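 also: plate controls were vehicle for no effect and reference inhibitor for full effect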
Target sequence (P35236 whole entry, looked up): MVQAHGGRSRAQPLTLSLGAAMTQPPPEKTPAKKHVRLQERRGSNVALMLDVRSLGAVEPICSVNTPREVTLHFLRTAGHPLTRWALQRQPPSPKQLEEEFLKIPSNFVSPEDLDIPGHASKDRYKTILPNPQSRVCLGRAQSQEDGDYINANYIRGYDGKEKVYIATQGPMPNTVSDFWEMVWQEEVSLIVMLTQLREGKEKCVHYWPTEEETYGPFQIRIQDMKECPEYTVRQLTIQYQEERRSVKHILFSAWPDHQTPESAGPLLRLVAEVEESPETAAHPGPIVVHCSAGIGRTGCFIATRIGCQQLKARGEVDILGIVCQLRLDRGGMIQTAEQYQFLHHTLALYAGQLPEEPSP
Ecoli tolC: growth inhibitors of E. coli tolC mutant, primary screen, strain BW25113 ΔtolC::kan, 384-well; OD615; hit rate 2.2% among 65,000; AID 573, 2007; growth inhibition, % at 10 µM (by protocol);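 active = growth inhibition at or above a cutoff equal to the mean over every tested compound plus 3 SD, cut at about 60% in these data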;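 also: growth measured after 20 h incubation at 37 °C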
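Test system: E. coli BW25113 ΔtolC::kan bacteria; incubation: 37 °C, 20 h exposure; medium: LB broth supplemented with 50 µg/mL kanamycin; read-out basis: percent growth inhibition; signal: A615 absorbance measurement; compound: 10 µM final, single dose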
PostGolgi yeast: phenotypic screen on post-Golgi transport, primary screen. post-Golgi transport phenotypic cell assay. inhibition, % at 10 µM. hit rate 0.9% among 98,000. AID 739, 2007;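 also: yeast cells grown in 1536-well plates; yeast grown about 18 h at 30C before absorbance read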
E coli WT exp: growth inhibitors of wild-type E. coli, primary screen, strain BW25113, expanded library, OD600; OD600 absorbance; hit rate 0.15% among 98,000; growth inhibition, % at 100 µM;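 active = growth inhibition above about 50% at one test dose, limit read from the data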;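 also: growth measured after 20 h incubation at 37 °C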
PLAP activator: PLAP enzyme activators, biochemical, luminescence, HTS | AID 696, 2007 | activation fold at 20 µM | purified PLAP enzyme, luminescent substrate read-out; stronger effect = higher value | hit rate 1.2% among 96,000; in the data active = activation fold above about 2
PostGolgi ctrl: growth inhibition of yeast control strain, primary screen, counter-screen for post-Golgi transport modulator project. inhibition, % at 10 µM. efflux-deficient yeast background strain, growth absorbance A615, 16 h. hit rate 5% among 98,000. AID 738, 2007
* = called active by the depositor; . = no result given. Compounds with a hit are over-represented: about 5.5% of the library has one in this group of screens. Rule as the data show it, unless noted: active = inhibition above about 30%; inactive = the rest.

SMILES	HePTP inh	Ecoli tolC	PostGolgi yeast	E coli WT exp	PLAP activator	PostGolgi ctrl
Cc1ccc(C(O)(c2ccccc2)c2nc3ccccc3n2C(C)C)cc1 (stereo not given)	0	.	.	.	.	.
O=C(c1cccs1)N1CCN=C1SCc1cccnc1	11	-18	6	-11	0.9	31*
Cc1ccc(S(=O)(=O)N(CC(=O)NC(C)c2ccccc2)Cc2ccccc2)cc1 (stereo not given)	7	.	.	.	.	.
COCCn1c(N)c(C(=O)NCC2CCCO2)c2nc3ccccc3nc21 (stereo not given)	3	6	3	-4	1.5	8
N#Cc1cc(C#N)c(N2CCN(c3cccc(Cl)n3)CC2)nc1N	.	.	1	7	0.7	58*
CCC(c1ccccc1)c1nnc(NC(=O)Nc2cccc(Cl)c2)s1 (stereo not given)	6	.	.	.	.	.
CC(C)Oc1ccccc1NS(=O)(=O)c1ccccc1[N+](=O)[O-]	-2	.	.	.	.	.
CCOC(=O)C1CCCN(C(=O)Cc2c(F)cccc2Cl)C1 (stereo not given)	7	3	35*	-5	1.1	-3
Cc1ccc(C(=O)NCc2occc2C(=O)O)o1	19	-8	34*	-5	0.9	-3
Cc1ccc(Cl)cc1N1CCN(C(=O)CCS(=O)(=O)c2cccc3nonc23)CC1	3	61*	.	.	.	.
COC(=O)c1ccc(NC(=S)NC(=O)/C=C/c2ccc(Br)cc2)cc1	8	.	.	.	.	.
Cc1ccc2nc(NC(=O)CNS(=O)(=O)c3ccc(Br)s3)sc2c1	4	61*	7	-12	1.2	10
COc1ccccc1CNC(=O)c1oc2ccc(S(=O)(=O)N3CCCC3)cc2c1C	7	49	1	-14	1.4	31*
O=C(c1ccc(Cl)cc1)c1cn[nH]c1-c1ccccc1O	.	.	2	8	.	16
Cc1ccc2nc(-c3ccc(Br)o3)oc(=O)c2c1	.	.	36*	9	0.7	9
COc1ccccc1N1CCN(C(=O)CSc2nc3ccccc3o2)CC1	.	.	33*	21	1.5	8
CCC(Oc1ccccc1)C(=O)N1CCN(C)CC1 (stereo not given)	-7	.	.	.	.	.
Cc1c(C(=O)N/N=C/c2ccccc2)sc(=S)n1C	.	.	7	-3	1.1	38*
CC1CCN(C(=O)c2ccccc2N(Cc2ccccc2)S(=O)(=O)c2ccccc2)CC1	4	.	.	.	.	.
Cc1cccc(NC(=S)NNC(=O)c2sccc2C)c1	.	.	2	-4	2.1*	9
Cc1cc(C(=O)N2CCOCC2)n(-c2ccccc2)n1	-7	2	-2	2	1.5	-10
CC(C)C(C(=O)NCc1ccco1)N(C(=O)CNS(=O)(=O)c1ccc(Cl)cc1)C1CCCC1 (stereo not given)	6	73*	1	2	1.6	-6
COc1ccc(-c2cc(-c3ccc(OC)cc3)[nH]n2)cc1	4	49	20	0	0.7	33*
N#CC1=C(N)OC2=C(C(=O)CCC2)C12CCC1(CC2)OCCO1	2	-18	-7	-1	1.1	46*
O=C(Nc1ccccc1)c1ccc(-c2ccccc2)cc1	1	.	.	.	.	.
SMILES	HePTP inh	Ecoli tolC	PostGolgi yeast	E coli WT exp	PLAP activator	PostGolgi ctrl
COC(=O)c1c(C)oc2ccc(OCc3cccc(Br)c3)cc12	0	.	.	.	.	.
O=C(Nc1ccc2oc(-c3ccccc3)nc2c1)c1ccc(-c2ccc([N+](=O)[O-])cc2)o1	101*	.	.	.	.	.
CCOc1ccc2nc(NC(=O)CSc3nc4c(c(=O)n(C)c(=O)n4C)n3C(C)C)sc2c1	10	27	-3	-23	1.5	19
COC(=O)C1=C(C)N(C)C(C)=C(C(=O)OC)C1c1ccccc1	-10	.	.	.	.	.
CCOC(=O)N1CCN(S(=O)(=O)c2ccc(OCC)c3ccccc23)CC1	5	65*	-19	-13	1.4	19
Cc1ccc(S(=O)(=O)n2nnc3ccccc32)c(C)c1	2	.	.	.	.	.
Cc1cc(C)cc(-n2c(C)cc(/C=C3\NC(=O)NC3=O)c2C)c1	-6	.	.	.	.	.
Cc1ccc(S(=O)(=O)Nc2ccc3c(c2)ncn3C)cc1	-2	.	.	.	.	.
Cc1ccc2oc(-c3cc(NC(=O)/C=C/c4ccccc4)ccc3O)nc2c1	-15	.	.	.	.	.
CNc1nc(SCc2ccccc2Cl)nc2c1CCCC2	.	.	17	-9	1.8	45*
Cn1c(NCc2ccco2)nc2c1c(=O)n(Cc1ccc(Br)cc1)c(=O)n2C	-8	7	-6	0	0.9	32*
Clc1ccc(OCC2COCCO2)cc1 (stereo not given)	-5	.	.	.	.	.
COc1ccc(-n2c(SC(CN3CCCCC3)CN3CCCC3=O)nc3ccccc3c2=O)cc1 (stereo not given)	.	.	0	-12	1.5	31*
Cc1cccc(C(=O)NC(NC(=O)c2cccc(C)c2)c2cccc([N+](=O)[O-])c2)c1	3	.	.	.	.	.
CCOC(=O)c1ccc(-n2c(C)nc3c(cnn3-c3ccc(Cl)cc3)c2=O)cc1	.	.	-2	-11	1	6
COc1nc(-c2ccncc2)nc2ccccc12	.	.	4	3	0.9	10
C=CCN1C(=O)/C(=C\c2cc3c(cc2[N+](=O)[O-])OCO3)SC1=S	16	.	.	.	.	.
Cc1cc(C)c(NC(=O)COc2ccc(C)cc2Br)c(C)c1	2	.	.	.	.	.
Cc1cc(N2CCN(c3ccccc3)CC2)nc(-c2ccc(Br)cc2)n1	-14	.	.	.	.	.
O=c1c2ccccc2nc(SCc2cccc(F)c2)n1Cc1ccco1	13	30	4	-2	1.2	31*
COc1ccc(S(=O)(=O)N2CCC(NC(=O)OCc3c(Cl)cccc3Cl)CC2)cc1	.	.	-12	-7	0.9	32*
O=C(c1c(Cl)ccc(F)c1F)N1CCN(c2ccc(Cl)cc2[N+](=O)[O-])CC1	2	.	.	.	.	.
CC(=O)Nc1cc([N+](=O)[O-])ccc1Nc1ccccc1	11	.	.	.	.	.
C=CCNC(=O)C(=O)N/N=C/c1ccccc1O	-2	.	.	.	.	.
COc1cc(C(=O)Nc2nc(OC)c(-c3ccccc3)c(OC)n2)cc(OC)c1OC	2	-9	-3	-5	1.2	11
Nc1c(C(=O)NCc2ccco2)c2nc3ccccc3nc2n1CCc1ccc(F)cc1	.	.	6	-2	2*	15
O=c1c2sc3nc(N4CCOCC4)c4c(c3c2nnn1Cc1ccccc1)CCCC4	.	.	-1	-17	1	32*
CCC(C)n1c(NC(=O)c2ccccc2)c(C#N)c2nc3ccccc3nc21 (stereo not given)	.	.	.	.	1.2	.
